Key:
[1] = system: Heart; experiment: Biodistribution in ddY mouse heart at 13.2 to 20.6 kBq, iv measured at 60 mins by gamma counting analysis; format: ADME, organism-based; details: in vivo, 1 h
Method in brief: (§1)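 Male ddY mice, 5 weeks old, received the 125I-labelled tracer (13.2–20.6 kBq) intravenously in the tail vein, in 100 µL saline containing ethanol. Animals were sacrificed at 2, 10, 30 and 60 min. Tissue radioactivity is expressed as %ID/g, mean (SD) of 5 animals.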

[2] = system: Intestine; experiment: Biodistribution in ddY mouse intestine at 13.2 to 20.6 kBq, iv measured at 10 mins by gamma counting analysis; format: ADME, organism-based; details: in vivo; method in brief: as §1
[3] = system: Brain; experiment: Biodistribution in ddY mouse brain at 13.2 to 20.6 kBq, iv measured at 60 mins by gamma counting analysis; format: ADME, organism-based; details: in vivo, 1 h; method in brief: as §1
[4] = system: Brain; experiment: Biodistribution in ddY mouse brain at 13.2 to 20.6 kBq, iv measured at 10 mins by gamma counting analysis; format: ADME, organism-based; details: in vivo; method in brief: as §1
[5] = system: Lung; experiment: Biodistribution in ddY mouse lung at 13.2 to 20.6 kBq, iv measured at 30 mins by gamma counting analysis; format: ADME, organism-based; details: in vivo, 0.5 h; method in brief: as §1
[6] = system: Intestine; experiment: Biodistribution in ddY mouse intestine at 13.2 to 20.6 kBq, iv measured at 2 mins by gamma counting analysis; format: ADME, organism-based; details: in vivo; method in brief: as §1
[7] = system: Lung; experiment: Biodistribution in ddY mouse lung at 13.2 to 20.6 kBq, iv measured at 60 mins by gamma counting analysis; format: ADME, organism-based; details: in vivo, 1 h; method in brief: as §1
[8] = system: Brain; experiment: Drug uptake in human brain at 92.5 kBq after 1 hr by autoradiographic analysis; format: ADME, tissue-based
[9] = system: Pancreas; experiment: Biodistribution in ddY mouse pancreas at 13.2 to 20.6 kBq, iv measured at 10 mins by gamma counting analysis; format: ADME, organism-based; details: in vivo; method in brief: as §1
[10] = system: Pancreas; experiment: Biodistribution in ddY mouse pancreas at 13.2 to 20.6 kBq, iv measured at 2 mins by gamma counting analysis; format: ADME, organism-based; details: in vivo; method in brief: as §1
[11] = system: Spleen; experiment: Biodistribution in ddY mouse spleen at 13.2 to 20.6 kBq, iv measured at 60 mins by gamma counting analysis; format: ADME, organism-based; details: in vivo, 1 h; method in brief: as §1
[12] = system: Brain; experiment: Ratio of drug level in ddY mouse brain at 13.2 to 20.6 kBq, iv measured at 2 mins to drug level in ddY mouse brain at 13.2 to 20.6 kBq, iv measured at 60 mins; format: ADME, organism-based; details: in vivo
Method in brief: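 Tail-vein injection of the 125I tracer (13.2–20.6 kBq, saline with ethanol) into male 5-week-old ddY mice. The ratio is brain uptake (%ID/g) at 2 min divided by brain uptake at 60 min, from groups of 5 animals.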

[13] = system: Kidney; experiment: Biodistribution in ddY mouse kidney at 13.2 to 20.6 kBq, iv measured at 10 mins by gamma counting analysis; format: ADME, organism-based; details: in vivo; method in brief: as §1
[14] = system: Intestine; experiment: Biodistribution in ddY mouse intestine at 13.2 to 20.6 kBq, iv measured at 60 mins by gamma counting analysis; format: ADME, organism-based; details: in vivo, 1 h; method in brief: as §1
[15] = system: Blood; experiment: Biodistribution in ddY mouse blood at 13.2 to 20.6 kBq, iv measured at 30 mins by gamma counting analysis; format: ADME, organism-based; details: in vivo, 0.5 h; method in brief: as §1
[16] = system: Liver; experiment: Biodistribution in ddY mouse liver at 13.2 to 20.6 kBq, iv measured at 30 mins by gamma counting analysis; format: ADME, organism-based; details: in vivo, 0.5 h; method in brief: as §1
[17] = system: Blood; experiment: Biodistribution in ddY mouse blood at 13.2 to 20.6 kBq, iv measured at 10 mins by gamma counting analysis; format: ADME, organism-based; details: in vivo; method in brief: as §1
[18] = system: Liver; experiment: Biodistribution in ddY mouse liver at 13.2 to 20.6 kBq, iv measured at 60 mins by gamma counting analysis; format: ADME, organism-based; details: in vivo, 1 h; method in brief: as §1
[19] = system: Stomach; experiment: Biodistribution in ddY mouse stomach at 13.2 to 20.6 kBq, iv measured per organ at 2 mins by gamma counting analysis; format: ADME, organism-based; details: in vivo
Method in brief: (§2)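 Male ddY mice, 5 weeks old, were injected in the tail vein with the 125I tracer (13.2–20.6 kBq) in 100 µL saline containing ethanol. Sacrifice at 2, 10, 30 and 60 min. Stomach radioactivity is expressed as %ID per whole organ, mean (SD) of 5 animals.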

[20] = system: Pancreas; experiment: Biodistribution in ddY mouse pancreas at 13.2 to 20.6 kBq, iv measured at 30 mins by gamma counting analysis; format: ADME, organism-based; details: in vivo, 0.5 h; method in brief: as §1
[21] = system: Heart; experiment: Biodistribution in ddY mouse heart at 13.2 to 20.6 kBq, iv measured at 10 mins by gamma counting analysis; format: ADME, organism-based; details: in vivo; method in brief: as §1
[22] = system: Stomach; experiment: Biodistribution in ddY mouse stomach at 13.2 to 20.6 kBq, iv measured per organ at 30 mins by gamma counting analysis; format: ADME, organism-based; details: in vivo, 0.5 h; method in brief: as §2
[23] = system: Heart; experiment: Biodistribution in ddY mouse heart at 13.2 to 20.6 kBq, iv measured at 2 mins by gamma counting analysis; format: ADME, organism-based; details: in vivo; method in brief: as §1
[24] = system: Brain; experiment: Drug uptake in white matter of alzheimer disease patient brain at 92.5 kBq after 1 hr by autoradiographic analysis; format: ADME, tissue-based; details: human, in vitro
Method in brief: (§3)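 Postmortem AD brain (person), 6 µm paraffin sections, deparaffinized in xylene and a graded ethanol series. Sections were incubated with the 125I tracer (92.5 kBq/100 µL) for 1 h at room temperature, then dipped in 50% EtOH for 2 h and rinsed in water. Imaging plates were exposed overnight. Adjacent sections were immunostained with AT8 (phospho-tau) and BC05 (Abeta1-42).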

[25] = system: Kidney; experiment: Biodistribution in ddY mouse kidney at 13.2 to 20.6 kBq, iv measured at 60 mins by gamma counting analysis; format: ADME, organism-based; details: in vivo, 1 h; method in brief: as §1
[26] = system: Pancreas; experiment: Biodistribution in ddY mouse pancreas at 13.2 to 20.6 kBq, iv measured at 60 mins by gamma counting analysis; format: ADME, organism-based; details: in vivo, 1 h; method in brief: as §1
[27] = system: Lung; experiment: Biodistribution in ddY mouse lung at 13.2 to 20.6 kBq, iv measured at 10 mins by gamma counting analysis; format: ADME, organism-based; details: in vivo; method in brief: as §1
[28] = system: Liver; experiment: Biodistribution in ddY mouse liver at 13.2 to 20.6 kBq, iv measured at 10 mins by gamma counting analysis; format: ADME, organism-based; details: in vivo; method in brief: as §1
[29] = system: Spleen; experiment: Biodistribution in ddY mouse spleen at 13.2 to 20.6 kBq, iv measured at 30 mins by gamma counting analysis; format: ADME, organism-based; details: in vivo, 0.5 h; method in brief: as §1
[30] = system: Spleen; experiment: Biodistribution in ddY mouse spleen at 13.2 to 20.6 kBq, iv measured at 2 mins by gamma counting analysis; format: ADME, organism-based; details: in vivo; method in brief: as §1
[31] = 1-Octanol-PBS buffer partition coefficient, log P of the compound at 0.37 MBq after 2 mins by gamma counting analysis; format: physicochemical
[32] = system: Blood; experiment: Biodistribution in ddY mouse blood at 13.2 to 20.6 kBq, iv measured at 2 mins by gamma counting analysis; format: ADME, organism-based; details: in vivo; method in brief: as §1
[33] = system: Heart; experiment: Biodistribution in ddY mouse heart at 13.2 to 20.6 kBq, iv measured at 30 mins by gamma counting analysis; format: ADME, organism-based; details: in vivo, 0.5 h; method in brief: as §1
[34] = system: Brain; experiment: Biodistribution in ddY mouse brain at 13.2 to 20.6 kBq, iv measured at 30 mins by gamma counting analysis; format: ADME, organism-based; details: in vivo, 0.5 h; method in brief: as §1
[35] = system: Liver; experiment: Biodistribution in ddY mouse liver at 13.2 to 20.6 kBq, iv measured at 2 mins by gamma counting analysis; format: ADME, organism-based; details: in vivo; method in brief: as §1
[36] = system: Stomach; experiment: Biodistribution in ddY mouse stomach at 13.2 to 20.6 kBq, iv measured per organ at 60 mins by gamma counting analysis; format: ADME, organism-based; details: in vivo, 1 h; method in brief: as §2
[37] = system: Lung; experiment: Biodistribution in ddY mouse lung at 13.2 to 20.6 kBq, iv measured at 2 mins by gamma counting analysis; format: ADME, organism-based; details: in vivo; method in brief: as §1
[38] = system: Blood; experiment: Biodistribution in ddY mouse blood at 13.2 to 20.6 kBq, iv measured at 60 mins by gamma counting analysis; format: ADME, organism-based; details: in vivo, 1 h; method in brief: as §1
[39] = system: Intestine; experiment: Biodistribution in ddY mouse intestine at 13.2 to 20.6 kBq, iv measured at 30 mins by gamma counting analysis; format: ADME, organism-based; details: in vivo, 0.5 h; method in brief: as §1
[40] = system: Brain; experiment: Biodistribution in ddY mouse brain at 13.2 to 20.6 kBq, iv measured at 2 mins by gamma counting analysis; format: ADME, organism-based; details: in vivo; method in brief: as §1
[41] = system: Brain; experiment: Drug uptake in gray matter of alzheimer disease patient brain at 92.5 kBq after 1 hr by autoradiographic analysis; format: ADME, tissue-based; details: human, in vitro; method in brief: as §3
[42] = system: Stomach; experiment: Biodistribution in ddY mouse stomach at 13.2 to 20.6 kBq, iv measured per organ at 10 mins by gamma counting analysis; format: ADME, organism-based; details: in vivo; method in brief: as §2
[43] = system: Kidney; experiment: Biodistribution in ddY mouse kidney at 13.2 to 20.6 kBq, iv measured at 2 mins by gamma counting analysis; format: ADME, organism-based; details: in vivo; method in brief: as §1
[44] = system: Kidney; experiment: Biodistribution in ddY mouse kidney at 13.2 to 20.6 kBq, iv measured at 30 mins by gamma counting analysis; format: ADME, organism-based; details: in vivo, 0.5 h; method in brief: as §1
[45] = system: Spleen; experiment: Biodistribution in ddY mouse spleen at 13.2 to 20.6 kBq, iv measured at 10 mins by gamma counting analysis; format: ADME, organism-based; details: in vivo; method in brief: as §1

`CN(C)c1ccc(/C=C/c2nc3ccc([125I])cc3[nH]2)cc1` showed a Drug uptake [1] of 1.12 % ID/g, a Drug uptake [2] of 9.22 % ID/g and a Drug uptake [3] of 0.33 % ID/g. For the same compound, the Drug uptake [4] was 1.61 % ID/g, the Drug uptake [5] was 2.2 % ID/g and the Drug uptake [6] was 3.11 % ID/g. For the same compound, the Drug uptake [7] was 1.39 % ID/g, the Drug uptake [8] was “Not Active” and the Drug uptake [9] was 3.31 % ID/g. It also gave a Drug uptake [10] of 5.4 % ID/g, a Drug uptake [11] of 1.42 % ID/g and a Ratio [12] of 9.94. For the same compound, the Drug uptake [13] was 7.28 % ID/g, the Drug uptake [14] was 26.5 % ID/g and the Drug uptake [15] was 1.88 % ID/g. It also gave a Drug uptake [16] of 14.9 % ID/g, a Drug uptake [17] of 3.24 % ID/g and a Drug uptake [18] of 10.1 % ID/g. The Drug uptake [19] was 1.67 %ID, the Drug uptake [20] was 1.67 % ID/g and the Drug uptake [21] was 3.46 % ID/g. The Drug uptake [22] was 3.83 %ID, the Drug uptake [23] was 8.56 % ID/g and the Drug uptake [24] was “Not Active”. The Drug uptake [25] was 2.26 % ID/g, the Drug uptake [26] was 0.89 % ID/g and the Drug uptake [27] was 3.98 % ID/g. For the same compound, the Drug uptake [28] was 19.2 % ID/g, the Drug uptake [29] was 2.66 % ID/g and the Drug uptake [30] was 3.48 % ID/g. The logP at 2 min [31] was 2.23, the Drug uptake [32] was 3.83 % ID/g and the Drug uptake [33] was 2 % ID/g. For the same compound, the Drug uptake [34] was 0.68 % ID/g, the Drug uptake [35] was 17.4 % ID/g and the Drug uptake [36] was 3.56 %ID. The Drug uptake [37] was 7.39 % ID/g, the Drug uptake [38] was 1.28 % ID/g and the Drug uptake [39] was 18.2 % ID/g. The Drug uptake [40] was 3.28 % ID/g, the Drug uptake [41] was “Active” and the Drug uptake [42] was 2.82 %ID. It also gave a Drug uptake [43] of 11.7 % ID/g, a Drug uptake [44] of 4.32 % ID/g and a Drug uptake [45] of 3.69 % ID/g.
